For assay [1], the target named is T1, 5-hydroxytryptamine receptor 1A (Rattus norvegicus) (UniProt P19327).
T1 sequence (whole entry): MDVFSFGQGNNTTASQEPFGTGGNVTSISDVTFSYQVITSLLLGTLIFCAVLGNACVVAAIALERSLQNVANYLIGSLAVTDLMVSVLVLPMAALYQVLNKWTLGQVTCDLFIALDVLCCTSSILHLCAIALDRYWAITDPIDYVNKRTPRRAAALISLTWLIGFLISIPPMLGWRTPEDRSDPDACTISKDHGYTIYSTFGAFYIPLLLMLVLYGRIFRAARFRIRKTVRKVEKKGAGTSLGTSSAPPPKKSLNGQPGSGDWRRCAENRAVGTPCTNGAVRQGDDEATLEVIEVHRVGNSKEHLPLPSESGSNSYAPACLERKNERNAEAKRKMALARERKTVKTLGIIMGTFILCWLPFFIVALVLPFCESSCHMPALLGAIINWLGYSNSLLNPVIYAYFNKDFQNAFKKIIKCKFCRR
Nature of the assay: Displacement of [3H]8-OH-DPAT from 5HT1A receptor in rat hippocampal membrane at 10^-6 M by radioligand binding assay. Particulars: Hippocampus. The assay is classed as cell membranes. Put shortly: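 Single-point screen at 1 µM on rat hippocampal membranes, reported as % inhibition of [3H]-8-OH-DPAT (170 Ci/mmol) binding. Non-specific binding was defined with 10 µM 5-HT. Compounds inhibiting at least 85% went on to full competition.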
(In general: Displacement assays read how much labelled ligand stays bound in the presence of the test substance.)

For assay [2], the target named is T2, 5-hydroxytryptamine receptor 1A (Rattus norvegicus, UniProt P19327).
T2 sequence (P19327 whole entry): T1 sequence (whole entry)
Nature of the assay: Displacement of [3H]8-OH-DPAT from 5HT1A receptor in rat hippocampal membrane by radioligand binding assay. Format: cell membranes, Hippocampus. Put shortly: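 Rat hippocampal membranes were incubated with [3H]-8-OH-DPAT (170 Ci/mmol), with 10 µM 5-HT for non-specific binding. Competition used 7–9 test concentrations, each in triplicate, to give Ki. Values are means of three experiments run in triplicate.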

Assay [3] has as its target 5-hydroxytryptamine receptor 7 (Homo sapiens, UniProt P34969). Kind of assay: Displacement of [3H]-5-CT from human 5-HT7b receptor expressed in HEK293 cells by radioligand binding assay. The assay is classed as cell-based. The method, boiled down: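 Membranes from HEK-293 cells stably expressing human 5-HT7b receptor, with [3H]-5-CT (93.0 Ci/mmol) as radioligand. Full competition used 7–9 concentrations of test compound, each run in triplicate. Ki was derived from the inhibition.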

Assay [4] has as its target 5-hydroxytryptamine receptor 2A (Rattus norvegicus) (UniProt P14842). Nature of the assay: Displacement of [3H]ketanserin from 5HT2A receptor in rat cortex membrane at 10^-6 M by radioligand binding assay. Format: cell membranes. The method, boiled down: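 Single-point screen at 1 µM, reported as % inhibition of [3H]-ketanserin (88.0 Ci/mmol) binding. Non-specific binding was defined with 1 µM methysergide. Compounds inhibiting at least 85% went on to full competition.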

Chain of 5-hydroxytryptamine receptor 2A (Rattus norvegicus) (P14842 whole entry): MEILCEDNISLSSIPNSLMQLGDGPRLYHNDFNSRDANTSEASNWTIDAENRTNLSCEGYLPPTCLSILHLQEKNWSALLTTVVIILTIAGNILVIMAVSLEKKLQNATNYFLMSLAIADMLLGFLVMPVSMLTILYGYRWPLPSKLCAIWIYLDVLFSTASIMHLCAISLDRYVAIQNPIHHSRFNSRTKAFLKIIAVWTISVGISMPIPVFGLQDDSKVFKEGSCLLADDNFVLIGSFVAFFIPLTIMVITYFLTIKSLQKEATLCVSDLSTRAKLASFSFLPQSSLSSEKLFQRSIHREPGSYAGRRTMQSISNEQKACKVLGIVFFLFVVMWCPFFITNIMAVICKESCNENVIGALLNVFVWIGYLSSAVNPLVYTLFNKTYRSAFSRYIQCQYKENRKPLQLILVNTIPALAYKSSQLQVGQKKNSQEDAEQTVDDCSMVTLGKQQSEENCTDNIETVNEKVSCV
Chain of 5-hydroxytryptamine receptor 7 (P34969 whole entry): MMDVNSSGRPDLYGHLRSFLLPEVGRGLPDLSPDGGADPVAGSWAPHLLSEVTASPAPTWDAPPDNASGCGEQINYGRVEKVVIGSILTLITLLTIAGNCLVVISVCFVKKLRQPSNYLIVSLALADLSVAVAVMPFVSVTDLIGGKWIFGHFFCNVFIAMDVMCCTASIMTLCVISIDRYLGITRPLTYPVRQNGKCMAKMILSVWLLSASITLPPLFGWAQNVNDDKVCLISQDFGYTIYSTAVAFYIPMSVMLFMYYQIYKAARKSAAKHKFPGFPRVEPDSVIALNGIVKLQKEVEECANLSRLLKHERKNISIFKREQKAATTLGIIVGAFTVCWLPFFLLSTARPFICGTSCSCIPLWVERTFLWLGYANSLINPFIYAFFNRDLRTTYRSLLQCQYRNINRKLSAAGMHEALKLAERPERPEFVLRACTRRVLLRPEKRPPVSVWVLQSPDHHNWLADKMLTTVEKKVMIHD

`O=c1c2cnc3ccccc3c2ncn1CCCCN1CCN(c2ccccc2F)CC1`: the inhibition is 96% in assay [1] and 79% in assay [4]. In addition, the Ki in assay [2] turned out to be 63 nM; in assay [3], 739 nM.

Turning to `O=c1c2cnc3ccccc3c2ncn1CCCCN1CCN(c2ccc(F)cc2)CC1`, the inhibition in assay [1] amounted to 75%; in assay [4], 82%. The compound further displayed an inhibition constant Ki in assay [3] of 404 nM.

Turning to `COc1ccccc1N1CCN(CCCCn2cnc3c(cnc4ccccc43)c2=O)CC1`, the inhibition in assay [1] is 97%; in assay [4] it was 64%. The Ki in assay [2] is 6 nM; in assay [3] it was 276 nM.

As to `O=c1c2cnc3ccccc3c2ncn1CCCCN1CCN(c2ccccc2Cl)CC1`, the figures for the inhibition in assay [1] and in assay [4] were 92% and 72%, respectively. Moreover, the Ki in assay [2] came to 17 nM; in assay [3], 153 nM.

As for `COc1ccc(N2CCN(CCCCn3cnc4c(cnc5ccccc54)c3=O)CC2)cc1`, the results for the inhibition in assay [1] and in assay [4] were 11% and 48%, respectively. The same compound came in with a Ki in assay [3] greater than 10000 nM.

Turning to `COc1cccc(N2CCN(CCCCn3cnc4c(cnc5ccccc54)c3=O)CC2)c1`, the inhibition in assay [1] turned out to be 90%; in assay [4], 76%. In addition, the Ki in assay [2] amounted to 31 nM; in assay [3], 484 nM.

Take `O=c1c2cnc3ccccc3c2ncn1CCCCN1CCN(c2cccc(Cl)c2)CC1`: the inhibition in assay [1] amounted to 96%; in assay [4], 84%. Also, the results for the Ki in assay [2] and in assay [3] were 34 nM and 184 nM, respectively.

As for `O=c1c2cnc3ccccc3c2ncn1CCCCN1CCN(c2ccccc2)CC1`, the inhibition in assay [1] turned out to be 93%; in assay [4], 76%. Besides, the Ki in assay [2] is 28 nM; in assay [3] it was 612 nM.

Consider `O=c1c2cnc3ccccc3c2ncn1CCCCN1CCN(c2cccc(C(F)(F)F)c2)CC1`, for which the values for the inhibition in assay [1] and in assay [4] were 89% and 61%, respectively. For the same compound, the results for the Ki in assay [2] and in assay [3] were 127 nM and 418 nM, respectively.

For `O=c1c2cnc3ccccc3c2ncn1CCCN1CCN(c2cccc(C(F)(F)F)c2)CC1`, the inhibition was determined as 85% in assay [1] and 44% in assay [4]. For the same compound, in assay [2], the Ki amounted to 243 nM.

Turning to `Cc1ccc2c(c1)ncc1c(=O)n(CCN3CCN(c4cccc(C(F)(F)F)c4)CC3)cnc12`, the inhibition in assay [1] was found to be 88%; in assay [4] it was 8%. In assay [2], the Ki worked out at 241 nM.

With `Cc1ccccc1N1CCN(CCCCn2cnc3c(cnc4ccccc43)c2=O)CC1`, the inhibition in assay [1] came to 96%; in assay [4] it was 82%. Further, the figures for the Ki in assay [2] and in assay [3] were 52 nM and 296 nM, respectively.

For `O=c1c2cnc3ccccc3c2ncn1CCCCN1CCN(c2ccc(Cl)cc2)CC1`, the inhibition in assay [1] came to 54%; in assay [4] it was 79%. In assay [3], the Ki stood at 328 nM.

For `COc1ccccc1N1CCN(CCn2cnc3c(cnc4ccccc43)c2=O)CC1`, the figures for the inhibition in assay [1] and in assay [4] were 93% and 36%, respectively. For the same compound, the affinity in assay [2] corresponds to a Ki of 42 nM.

What is called inhibition is how much of the control response was suppressed. Read a low inhibition as a response near the control. A word on the Ki: it is a measure of affinity in units of concentration, obtained from inhibition or displacement. A low value points to higher affinity.

The record behind these values is ChEMBL document CHEMBL1811770, “Synthesis and structural investigation of some pyrimido[5,4-c]quinolin-4(3H)-one derivatives with a long-chain arylpiperazine moiety as potent 5-HT(1A/2A) and 5-HT(7) receptor ligands” (Eur J Med Chem, 2011).
